Data set [1] concerns the target T1, P450 2B4 H172A (Oryctolagus cuniculus, UniProt P00178, H172A).
T1 sequence (P00178 with tags, fused parts or gaps H172A limits assumed): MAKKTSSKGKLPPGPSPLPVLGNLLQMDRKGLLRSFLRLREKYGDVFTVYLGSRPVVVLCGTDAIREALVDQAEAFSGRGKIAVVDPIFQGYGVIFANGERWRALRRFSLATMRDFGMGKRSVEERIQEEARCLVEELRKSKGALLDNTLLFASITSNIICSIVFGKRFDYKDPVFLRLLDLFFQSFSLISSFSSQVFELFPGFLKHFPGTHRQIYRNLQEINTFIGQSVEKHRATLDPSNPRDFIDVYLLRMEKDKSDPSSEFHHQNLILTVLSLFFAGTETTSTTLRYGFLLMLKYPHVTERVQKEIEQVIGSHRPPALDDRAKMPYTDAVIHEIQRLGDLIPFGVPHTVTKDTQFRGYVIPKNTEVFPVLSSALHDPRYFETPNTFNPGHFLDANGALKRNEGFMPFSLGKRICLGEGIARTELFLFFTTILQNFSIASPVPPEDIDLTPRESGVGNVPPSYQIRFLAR
Nature of the data set: Inhibition of 7-EFC O-deethylation by imidazole inhibitors. Format: biochemical, rabbit (Oryctolagus cuniculus).

Data set [2] addresses T2, P450 2B4 L437A (Oryctolagus cuniculus, UniProt P00178, L437A).
T2 sequence (P00178 with tags, fused parts or gaps L437A limits assumed): T1 sequence (P00178 with tags, fused parts or gaps H172A limits assumed) with A153H, L418A
Described as above. Format: biochemical, rabbit (Oryctolagus cuniculus).

The target in data set [3] is T3, P450 2B4 H172F (Oryctolagus cuniculus, UniProt P00178, H172F).
T3 sequence (P00178 with tags, fused parts or gaps H172F limits assumed): T1 sequence (P00178 with tags, fused parts or gaps H172A limits assumed) with A153F
Briefly: Spectral binding titration of imidazole ligands. Conditions: 2B4 H172F versus wild type. On the set-up: species or system rabbit (Oryctolagus cuniculus). In a few lines: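 Protein was the His-tagged 2B4dH construct (single mutants or wild type), expressed in TOPP3 cells and Ni-NTA purified. Spectra 350–700 nm recorded after serial 5 μl additions of 100 μM 4-CPI or bifonazole. Ks came from a tight-binding equation fit, and the 4-CPI/bifonazole Ks ratio was calculated.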

Data set [4] deals with T4, P450 2B4 E474D (Oryctolagus cuniculus, UniProt P00178, E474D).
T4 sequence (P00178 with tags, fused parts or gaps E474D limits assumed): T1 sequence (P00178 with tags, fused parts or gaps H172A limits assumed) with A153H, E455D
Format: biochemical, rabbit (Oryctolagus cuniculus).

Data set [5] addresses T5, P450 2B4 E474Q (Oryctolagus cuniculus, UniProt P00178, E474Q).
T5 sequence (P00178 with tags, fused parts or gaps E474Q limits assumed): T1 sequence (P00178 with tags, fused parts or gaps H172A limits assumed) with A153H, E455Q
In kind it is biochemical, rabbit (Oryctolagus cuniculus).

For data set [6], the target named is T3, P450 2B4 H172F.

Residue numbers refer to the chain shown, from its start.

As a reminder, the IC50 is the concentration needed to halve the response being measured. High values mean a need for much substance, low ones inhibition by little substance. As to `Clc1ccc(-c2c[nH]cn2)cc1` [4-CPI, 4-(4-chlorophenyl)imidazole], the values for the IC50 in data set [1] and in data set [2] were 310 nM and 970 nM, respectively. Moreover, the “Ratio 4-CPI IC50/Bifonazole IC50” value in data set [1] (2B4 H172A, 50 μM 7-EFC as substrate) is recorded as 0.53; in data set [2] (2B4 L437A, 50 μM 7-EFC as substrate), 3.88. The “change in the ratio of 4-CPI Ks to bifonazole Ks” value in data set [3] is “greater than 9 fold”.
What is called kcat is the number of substrate molecules converted per active site and unit of time at saturation. Take `O=c1ccc2nc3ccc(OCc4ccccc4)cc3oc-2c1` [7-BR, 7-benzyloxyresorufin]: in data set [4], the “decrease (change) in kcat versus wild type” value was ~ 2.5 fold, the kcat was found to be 3.1 ± 0.2 min⁻¹ and the kcat/S50 was found to be 0.5. In data set [4] (Hill equation), the S50 was determined as 6.2 ± 0.7 µM. Moreover, in data set [5], the “decrease (change) in kcat versus wild type” value is given as ~ 4.5 fold, the kcat is 1.7 ± 0.3 min⁻¹ and the kcat/S50 was 0.35. The compound also returned an S50 in data set [5] (Hill equation) of 4.8 ± 0.5 µM. In addition, in data set [6], the kcat was found to be 0 min⁻¹, the kcat/S50 is 0 and the “substrate turnover (activity)” value was “inactive”.
